Rad51 HR inh – Rad51 (human) homologous recombination inhibition; Q06609; 0.085% of 200,000 active; hRad51 DNA strand exchange, fluorescence dequenching; inhibition, % at 10 µM;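 active = inhibition above 40% at the single screening dose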
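Test system: preformed human Rad51 ssDNA filaments. Compound dosing: single dose, 10 µM final compound. Incubation: filaments 15 min 37 °C, then compound 30 min. Technique: FRET fluorescence dequenching, excitation 485 nm, emission 520 nm. Read-out basis: percent inhibition from fluorescence, normalised to plate control and blank means. Benchmarks: plate controls and plate blanks.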
SKKanGAS inh – inhibitors of SKKanGAS S. pyogenes growth in kanamycin (SK-promoter or general growth effect); BacTiter-Glo, 6 h; inhibition, % at 7.5 µM; 1.3% of 300,000 active; AID 1662;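 active = mean replicate score, as percent of positive control median, at least 50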;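 note: strain carries kanamycin resistance gene driven by streptokinase promoter and grows in 40 µg/ml kanamycin; loss of luminescence reflects streptokinase promoter inhibition or plain growth inhibition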
KCC2 mod – modulates chloride dependent transport by human KCC2 | Q9H2X9 | KCC2 cells, thallium flux FluoZin-2 fluorescence | B-score of Tl+ flux slope (higher = more flux/activation; lower = inhibition) at 10 µM | 2.2% of 190,000 active | AID 1456;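 active = thallium flux slope and its plate-corrected score both differing from the plate sample mean at a set confidence after two filtering rounds, in either direction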;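 note: slope of fluorescence scaled to starting intensity during 10 to 20 s after thallium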
Target sequence (Q9H2X9 whole entry, looked up): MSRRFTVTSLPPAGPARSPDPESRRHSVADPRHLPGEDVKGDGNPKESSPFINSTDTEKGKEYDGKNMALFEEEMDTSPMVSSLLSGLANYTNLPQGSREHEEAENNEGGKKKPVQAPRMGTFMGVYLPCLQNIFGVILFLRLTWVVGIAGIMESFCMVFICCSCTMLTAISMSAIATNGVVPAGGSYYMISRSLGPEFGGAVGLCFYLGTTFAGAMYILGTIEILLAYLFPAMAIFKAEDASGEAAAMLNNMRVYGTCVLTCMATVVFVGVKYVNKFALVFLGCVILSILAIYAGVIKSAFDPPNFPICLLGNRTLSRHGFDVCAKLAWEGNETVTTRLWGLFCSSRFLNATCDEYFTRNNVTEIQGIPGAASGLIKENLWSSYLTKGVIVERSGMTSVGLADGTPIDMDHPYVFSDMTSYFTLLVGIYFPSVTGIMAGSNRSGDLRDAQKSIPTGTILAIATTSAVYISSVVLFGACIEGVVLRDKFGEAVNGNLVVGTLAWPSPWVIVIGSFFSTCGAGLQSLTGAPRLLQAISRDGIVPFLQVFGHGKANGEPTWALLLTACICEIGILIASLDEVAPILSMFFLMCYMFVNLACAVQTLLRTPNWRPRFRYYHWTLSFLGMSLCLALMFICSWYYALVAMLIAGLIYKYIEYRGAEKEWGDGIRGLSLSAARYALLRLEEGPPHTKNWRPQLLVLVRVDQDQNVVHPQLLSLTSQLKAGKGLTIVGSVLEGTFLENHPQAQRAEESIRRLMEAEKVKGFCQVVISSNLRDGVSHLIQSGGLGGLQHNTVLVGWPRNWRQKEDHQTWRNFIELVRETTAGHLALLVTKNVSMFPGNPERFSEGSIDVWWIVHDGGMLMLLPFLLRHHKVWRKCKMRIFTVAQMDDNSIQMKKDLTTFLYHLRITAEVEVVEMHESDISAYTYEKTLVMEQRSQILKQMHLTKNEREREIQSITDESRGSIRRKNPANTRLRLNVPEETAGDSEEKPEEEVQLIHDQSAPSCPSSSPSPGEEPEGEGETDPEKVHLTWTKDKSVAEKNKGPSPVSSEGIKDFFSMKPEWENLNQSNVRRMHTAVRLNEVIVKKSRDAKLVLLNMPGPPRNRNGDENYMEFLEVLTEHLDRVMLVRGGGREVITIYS
Autophagy mod – autophagy modulation, high-content screen. AID 463193. calls only at 10 µM (by protocol). MEF GFP-LC3 puncta imaging; test concentration mostly 10 µM. 0.98% of 190,000 active;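 active = percentage of spot-positive cells more than 3 SD above its plate mean, without a fluorescence outlier flag or 80% toxicity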
WT yeast gro inh – growth inhibition of WT yeast, mitochondrial fusion screen; mitochondrial fusion phenotypic screen, WT strain; inhibition, % at 10 µM; 2.1% of 190,000 active; AID 1362; in the data active = inhibition above about 58%; tested in S. cerevisiae
Insulin prom up – MIN6 insulin promoter up-regulation; AID 1625; z-score at 5 µM; MIN6 insulin promoter-GFP reporter, high-content imaging; hits give high values; 0.3% of 190,000 active;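 active = z-score above 3 at 5 µM with at least 500 cells counted in the well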
Each line names hits and unclear results; the compound was inactive in the other large screens. Rows were chosen to be rich in hits. Some 4.2% of all compounds tested hit in one or more screens of this group.

COc1ccc2ncc(S(=O)(=O)c3ccccc3)c(N3CCC4(CC3)OCCO4)c2c1	none
CO/N=C(\Cn1ncc(NC2CCCCC2)c(Br)c1=O)c1ccc(Cl)cc1	WT yeast gro inh 71
CC(=O)C1=C(C)NC(SCC(=O)c2ccccc2)=C(C#N)C1c1ccco1 (stereo not drawn)	none (no result: KCC2 mod)
CC[n+]1c(/C=C2\Sc3ccccc3N2C)ccc2cccc(C)c21	SKKanGAS inh 69, Autophagy mod inconclusive, Insulin prom up inconclusive
COc1cc(/C=N/NC(=Nc2ccc(C)cc2)c2nc3ccccc3s2)ccc1O	WT yeast gro inh 75
CCOC(=O)c1c(-c2ccc(OC)cc2)csc1/N=C/C1=C(O)CCCC1=O	SKKanGAS inh 57, WT yeast gro inh 60 (no result: Rad51 HR inh)
CC(C)Cn1c(O)c(N=NC(=O)c2cccc(S(=O)(=O)N3CCCCC3)c2)c2ccccc21	SKKanGAS inh 53 (no result: Insulin prom up)
CC(C)n1cnc2c(NCc3ccccc3)nc(NCc3ccccc3)nc21	SKKanGAS inh 89.9 (no result: Autophagy mod, WT yeast gro inh)
Cc1ccc(C(=O)N2CCCC(Nc3ccc(F)cc3)C2)cc1C (stereo not drawn)	none (no result: Rad51 HR inh, KCC2 mod, Autophagy mod, WT yeast gro inh, Insulin prom up)
Cc1cccc(NC(=O)CCN2CCCC(C)C2)c1 (stereo not drawn)	none (no result: Rad51 HR inh, KCC2 mod, Autophagy mod, WT yeast gro inh, Insulin prom up)
COc1ccc(CCN2C(=O)CC(NNc3ccc([N+](=O)[O-])cc3)C2=O)cc1OC (stereo not drawn)	none
COc1ccc(Nc2nc3cc(C)ccc3cc2C#N)c(OC)c1	Autophagy mod active (no result: KCC2 mod)
O=C(Nc1nnc(C(F)(F)F)s1)c1ccc(Br)s1	WT yeast gro inh 63
CCc1c(C)nc(SCc2ccccn2)[nH]c1=O	none
O=C(Cn1nc(C(F)(F)F)c2c1CCCC2)N1CCOCC1	none (no result: Rad51 HR inh, Insulin prom up)
COc1cc(OC)cc(-n2nnnc2SCC(=O)Nc2ccc(C(C)=O)cc2)c1	Autophagy mod active (no result: Insulin prom up)
O=[N+]([O-])CC(c1ccccc1)c1c[nH]c2ccccc12 (stereo not drawn)	none (no result: Rad51 HR inh, KCC2 mod, Autophagy mod, WT yeast gro inh, Insulin prom up)
CCN1CCCC1CNC(=O)c1ccc2c(c1)NC(=O)/C(=C\c1ccc(C)cc1)S2 (stereo not drawn)	none (no result: Rad51 HR inh, KCC2 mod, Autophagy mod, WT yeast gro inh, Insulin prom up)
CCCN1C(=O)/C(=C/C=C2\N(CC)c3ccccc3C2(C)C)SC1=S	Autophagy mod active (no result: Insulin prom up)
Cc1ccc(S(=O)(=O)NCCCCCC(=O)Nc2c(C)n(C)n(-c3ccccc3)c2=O)cc1	none
Cc1ccc(CCNS(=O)(=O)c2cc(Br)cnc2N)cc1	none (no result: Rad51 HR inh, KCC2 mod, Autophagy mod, WT yeast gro inh, Insulin prom up)
Cc1cc(C)cc(C(=O)Nc2ccc(N3CCN(C(=O)c4ccco4)CC3)cc2)c1	none (no result: Rad51 HR inh, KCC2 mod, Autophagy mod, WT yeast gro inh, Insulin prom up)
CC(=O)Nc1ccc(NC(=O)CSc2nc(N)c(NC(=O)c3ccco3)c(=O)[nH]2)cc1	none (no result: Rad51 HR inh, KCC2 mod, Autophagy mod, WT yeast gro inh, Insulin prom up)
Cc1ccc(CNC(=O)c2ccc(Cn3nc(C)c(Cl)c3C)o2)cc1	WT yeast gro inh 100 (no result: KCC2 mod)
CCn1c2nc(SCCN3CCOCC3)nnc2c2cc(C)cc(C)c21	none (no result: Rad51 HR inh, KCC2 mod, Autophagy mod, WT yeast gro inh, Insulin prom up)
CCOc1ccc(NC(=O)CN(C)C(=O)CCCc2nc3ccccc3c(=O)[nH]2)cc1OCC	none (no result: Rad51 HR inh, KCC2 mod, Autophagy mod, WT yeast gro inh, Insulin prom up)
COc1ccc(OC)c2c1cc(C(=O)N[C@@H](C)C(=O)N[C@@H](C(=O)O)c1ccccc1)n2C	none (no result: Rad51 HR inh, KCC2 mod, Autophagy mod, WT yeast gro inh, Insulin prom up)
NNc1nc(Nc2ccccc2)nc(Nc2ccccc2)n1	SKKanGAS inh 52 (no result: Insulin prom up)
CCCCC(=O)Nc1ccc(N2CCN(C(=O)c3ccco3)CC2)cc1	none (no result: Rad51 HR inh, KCC2 mod, Autophagy mod, WT yeast gro inh, Insulin prom up)
Cc1ccc2nc(-c3ccc(NS(=O)(=O)c4ccc(F)c(F)c4)cc3)sc2c1	SKKanGAS inh 76.1 (no result: Insulin prom up)
COc1ccc(Nc2ccc(OC)cc2)cc1	none (no result: Autophagy mod, WT yeast gro inh)
COc1cccc(NC(=S)NNC(=O)c2ccccc2OC(F)F)c1	none
CCc1nc2ccccc2c2nc3ccccc3n12	none
COc1cc(-c2nnc(NC(=O)c3ccc(S(=O)(=O)N4CCOCC4)cc3)o2)cc(OC)c1OC	none
CCn1nc(C(=O)OCC(=O)N2CCc3ccccc32)c2ccccc2c1=O	KCC2 mod -3.42
Cc1cc(NC(=O)c2ccccc2F)nc2c1c(=O)oc1ccccc12	none
CCOc1ccccc1NS(=O)(=O)c1cccc2nsnc12	none
CC1Oc2cc3oc4c(O)c(O)ccc4c(=O)c3c(O)c2C1(C)C (stereo not drawn)	SKKanGAS inh 52.7 (no result: KCC2 mod, Autophagy mod, WT yeast gro inh, Insulin prom up)
Cc1nn(C(=O)c2ccc([N+](=O)[O-])cc2)c(C)c1Br	none (no result: KCC2 mod, Autophagy mod, WT yeast gro inh)
Cn1c(=O)c(Nc2ccc(Cl)cc2)c2c3c(cccc31)C(=O)c1ccccc1-2	Autophagy mod active, Insulin prom up 15.1 (no result: Rad51 HR inh)
S=c1[nH]nc(-c2cc3c(s2)-c2ccccc2CC3)o1	SKKanGAS inh 73, KCC2 mod 95
